Measured values from PMC11583631 (RSC Advances, 2024).
Read-outs that look alike come from different tables or passages of the source.

Columns and labels:
[1] = test system: bacterial tyrosinase enzyme; test: in vitro bacterial tyrosinase inhibition assay; type: biochemical; conditions: L-tyrosine substrate; for Percentage inhibition: 37 °C, absorbance 475 nm; for IC50: by extrapolation of the graph
[2] = test system: tyrosinase enzyme; test: kinetic studies; type: biochemical, bacterial; conditions: Lineweaver–Burk and Dixon plots, tyrosine 0.1–1 mM
Summary of the method: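 Isolated bacterial tyrosinase; pre-incubation and measurement timing as in the main inhibition assay. Lineweaver–Burk: 1/V vs 1/[S]. Ki (EI) and Ki′ (ESI) from secondary plots of slope and intercept vs inhibitor concentration. Dixon plot (1/V vs inhibitor concentration) confirmed inhibition type.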

[3] = biological target: bacterial tyrosinase enzyme; conditions: standard inhibitors; ref [50]; cited from earlier work

Row | Percentage inhibition [1] | type of inhibition [2] | IC50 [1] [µM] | Structure (SMILES) | IC50 [3] [µM]
1 | 22.84 ± 0.05 | – | – | CCCCc1ccc(NC(=O)CSc2nnc(-c3cc4c(ccc5ccccc54)o3)n2-c2ccccc2)cc1 [20a, N-(4-butylphenyl)-2-((5-(naphtho[2,1-b]furan-2-yl)-4-phenyl-4H-1,2,4-triazol-3-yl)thio)acetamide] | –
2 | 22.62 ± 0.30 | – | – | CCNC(=O)CSc1nnc(-c2cc3c(ccc4ccccc43)o2)n1-c1ccccc1 [20c, N-ethyl-2-((5-(naphtho[2,1-b]furan-2-yl)-4-phenyl-4H-1,2,4-triazol-3-yl)thio)acetamide] | –
3 | 58.66 ± 1.00 | – | – | O=C1O[C@H]([C@@H](O)CO)C(O)=C1O [Ascorbic acid, reference compound] | 11.5 ± 1
4 | 6.80 ± 0.58 | – | – | O=c1cc(CO)occ1O [Kojic acid, reference compound] | 30.3 ± 0.75

Second part, the compound before the results:

Row | Structure (SMILES) | Percentage inhibition [1] | type of inhibition [2] | IC50 [1] [µM] | IC50 [3] [µM]
5 | Cc1ccc(C)c(NC(=O)CSc2nnc(-c3cc4c(ccc5ccccc54)o3)n2-c2ccccc2)c1 [20b, N-(2,5-dimethylphenyl)-2-((5-(naphtho[2,1-b]furan-2-yl)-4-phenyl-4H-1,2,4-triazol-3-yl)thio)acetamide] | 31.40 ± 0.25 | – | – | –
6 | COc1ccc(OC)c(NC(=O)CSc2nnc(-c3cc4c(ccc5ccccc54)o3)n2-c2ccccc2)c1 [20d, N-(2,5-dimethoxyphenyl)-2-((5-(naphtho[2,1-b]furan-2-yl)-4-phenyl-4H-1,2,4-triazol-3-yl)thio)acetamide] | 22.77 ± 0.17 | – | – | –
7 | O=C(CSc1nnc(-c2cc3c(ccc4ccccc43)o2)n1-c1ccccc1)Nc1ccccc1Cl [20f, N-(2-chlorophenyl)-2-((5-(naphtho[2,1-b]furan-2-yl)-4-phenyl-4H-1,2,4-triazol-3-yl)thio)acetamide] | 32.34 ± 0.07 | non-competitively | 0.51 ± 0.12 | –
8 | COc1ccccc1NC(=O)CSc1nnc(-c2cc3c(ccc4ccccc43)o2)n1-c1ccccc1 [20g, N-(2-methoxyphenyl)-2-((5-(naphtho[2,1-b]furan-2-yl)-4-phenyl-4H-1,2,4-triazol-3-yl)thio)acetamide] | 5.40 ± 0.05 | – | 12.9 ± 0.15 | –
9 | O=C(CSc1nnc(-c2cc3c(ccc4ccccc43)o2)n1-c1ccccc1)Nc1ccc(F)cc1 [20h, N-(4-fluorophenyl)-2-((5-(naphtho[2,1-b]furan-2-yl)-4-phenyl-4H-1,2,4-triazol-3-yl)thio)acetamide] | 13.92 ± 0.11 | – | 9.36 ± 0.06 | –
10 | O=C(CSc1nnc(-c2cc3c(ccc4ccccc43)o2)n1-c1ccccc1)N1CCOCC1 [20i, 1-Morpholino-2-((5-(naphtho[2,1-b]furan-2-yl)-4-phenyl-4H-1,2,4-triazol-3-yl)thio)ethanone] | 30.55 ± 0.1 | – | 1.99 ± 0.07 | –
11 | CCN(CC)C(=O)CSc1nnc(-c2cc3c(ccc4ccccc43)o2)n1-c1ccccc1 [20j, N,N-diethyl-2-((5-(naphtho[2,1-b]furan-2-yl)-4-phenyl-4H-1,2,4-triazol-3-yl)thio)acetamide] | 2.61 ± 0.50 | – | 23.03 ± 0.18 | –
